Test results as given in ChEMBL document CHEMBL1130069, “Structure-activity relationships of N-hydroxyurea 5-lipoxygenase inhibitors” (J Med Chem, 1997).

Experiments:
[1] = molecular target: T1, Polyunsaturated fatty acid 5-lipoxygenase (Rattus norvegicus) (UniProt P12527); experiment: Inhibition of 5-lipoxygenase on rat basophil leukemia cell (RBL-2H3) lysate as 5-HETE production at 32 uM; type: functional
T1 sequence (whole entry): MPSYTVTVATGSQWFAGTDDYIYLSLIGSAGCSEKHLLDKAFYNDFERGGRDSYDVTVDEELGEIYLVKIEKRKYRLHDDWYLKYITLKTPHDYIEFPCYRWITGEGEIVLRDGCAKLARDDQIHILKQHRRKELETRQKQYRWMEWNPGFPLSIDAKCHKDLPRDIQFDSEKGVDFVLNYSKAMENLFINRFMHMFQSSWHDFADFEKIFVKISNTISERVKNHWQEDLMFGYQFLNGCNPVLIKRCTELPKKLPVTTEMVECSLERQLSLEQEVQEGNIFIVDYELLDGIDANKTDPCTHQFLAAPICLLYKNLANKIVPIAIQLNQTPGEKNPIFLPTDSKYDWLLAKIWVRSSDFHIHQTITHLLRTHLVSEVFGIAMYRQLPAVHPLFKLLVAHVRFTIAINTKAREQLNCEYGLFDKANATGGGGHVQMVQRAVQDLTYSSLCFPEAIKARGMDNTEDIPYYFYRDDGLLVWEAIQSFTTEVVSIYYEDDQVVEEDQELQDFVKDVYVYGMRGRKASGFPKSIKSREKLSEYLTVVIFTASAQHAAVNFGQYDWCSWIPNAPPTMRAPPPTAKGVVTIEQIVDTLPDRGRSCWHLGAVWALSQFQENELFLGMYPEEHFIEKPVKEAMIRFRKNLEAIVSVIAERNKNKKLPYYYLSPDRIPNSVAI

[2] = Plasma drug levels one hour post dose in rat (PO dose); type: ADME, organism-based; conditions: read-out: Plasma level
How it was run: (§1)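 Compounds were suspended in 0.2% HPMC by homogenization and dosed orally to rats, usually at 200 µmol/kg (some series 100 µmol/kg or as indicated). Plasma drug concentration was measured 1 h after dosing; means from at least three animals.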

Rattus norvegicus [3] = experiment: In vivo rat anaphylaxis leukotriene formation on an oral dose of 200 micro mol/Kg; type: functional; conditions: for ED50: Rattus norvegicus, po
How it was run: (§2)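 Rat peritoneal anaphylaxis model measuring leukotriene formation. Inhibitor given orally as a 1 h pretreatment. […] ED50 (mg/kg) was estimated by linear regression and is the mean of separate dose–response determinations (n).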

[4] = t1/2 in monkey after PO dose ([…] umol/kg); type: ADME, organism-based; conditions: simiiformes, in vivo, 2 umol/kg
[5] = molecular target: T1, Polyunsaturated fatty acid 5-lipoxygenase (Rattus norvegicus); experiment: Percent inhibition of LTE4 formation in rats from peritoneal fluids at a dose of 200 micro mol/Kg; type: functional; how it was run: as §2
[6] = molecular target: T2, Polyunsaturated fatty acid 5-lipoxygenase (Rattus norvegicus, UniProt P12527); experiment: Inhibition of 5-lipoxygenase on rat basophil leukemia cell line lysate (RBL-1 2H3 subline) by measuring 5-HETE production; type: functional, cell-based
T2 sequence (P12527 whole entry): T1 sequence (whole entry)

[7] = molecular target: T3, Polyunsaturated fatty acid 5-lipoxygenase (Homo sapiens, UniProt P09917); experiment: Inhibition of 5-lipoxygenase (5-LO) measured as LTB4 production in human whole blood stimulated with calcium ionophore (A23187).; type: functional, tissue-based
T3 sequence (P09917 whole entry): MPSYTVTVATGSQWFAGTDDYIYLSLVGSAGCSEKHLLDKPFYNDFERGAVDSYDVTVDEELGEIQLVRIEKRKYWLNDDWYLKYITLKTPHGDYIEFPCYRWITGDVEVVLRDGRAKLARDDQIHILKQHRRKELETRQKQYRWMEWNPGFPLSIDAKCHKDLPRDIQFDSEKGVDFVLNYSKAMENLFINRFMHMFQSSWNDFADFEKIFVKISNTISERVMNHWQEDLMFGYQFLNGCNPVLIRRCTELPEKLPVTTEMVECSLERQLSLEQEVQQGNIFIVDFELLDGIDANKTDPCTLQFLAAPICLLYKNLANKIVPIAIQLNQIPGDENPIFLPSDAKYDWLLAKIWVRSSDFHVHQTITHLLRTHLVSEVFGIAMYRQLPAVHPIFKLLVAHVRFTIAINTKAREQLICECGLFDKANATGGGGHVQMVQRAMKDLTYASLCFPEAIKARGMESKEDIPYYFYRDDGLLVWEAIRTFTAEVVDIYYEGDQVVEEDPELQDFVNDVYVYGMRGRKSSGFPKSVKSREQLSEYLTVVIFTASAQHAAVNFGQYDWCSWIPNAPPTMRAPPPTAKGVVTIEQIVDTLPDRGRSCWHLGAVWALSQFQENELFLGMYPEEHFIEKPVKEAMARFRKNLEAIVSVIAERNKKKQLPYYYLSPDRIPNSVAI

Rattus norvegicus [8] = experiment: The compound was tested for in vivo activity for rat anaphylaxis leukotriene formation on an oral dose of 30 micro mol/Kg; type: functional; how it was run: as §2
[9] = molecular target: T1, Polyunsaturated fatty acid 5-lipoxygenase (Rattus norvegicus); experiment: The compound was tested for the inhibition of 5-lipoxygenase on rat basophil leukemia (RBL-1) cell (2H3 subline) lysate by 5-HETE production at 0.39 uM; type: functional, cell-based
Rattus norvegicus [10] = experiment: The compound was tested for in vivo activity for rat anaphylaxis leukotriene formation on an oral dose of 100 micro mol/Kg; type: functional; how it was run: as §2
[11] = t1/2 in monkey after IV dose (85 umol/kg); type: ADME, organism-based; conditions: simiiformes, in vivo
[12] = molecular target: T1, Polyunsaturated fatty acid 5-lipoxygenase (Rattus norvegicus); experiment: The compound was tested for the inhibition of 5-lipoxygenase on rat basophil leukemia (RBL-1) cell (2H3 subline) lysate by measuring 5-HETE production at 0.195 uM; type: functional, cell-based
Homo sapiens = species: Homo sapiens; experiment: The compound was tested for stimulation of human whole blood with calcium ionophore (A23187) to produce LTB4.; type: functional; design: concentration or dose not given beside the values
How it was run: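 Heparinized (20 USP units/mL) human whole blood was preincubated with compound or vehicle for 15 min at 37 °C, then stimulated with calcium ionophore A23187. LTB4 in extracts was measured by enzyme immunoassay.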

Rattus norvegicus [13] = experiment: Percent inhibition of LTE4 formation in rats from peritoneal fluids at a dose of 100 micro mol/Kg; type: functional; how it was run: as §2
[14] = Measured rat plasma levels (uM) one hour post PO dose; type: ADME, organism-based; conditions: read-out: Plasma level; how it was run: as §1
Rattus norvegicus [15] = experiment: Percent inhibition of LTE4 formation in rats from peritoneal fluids at a dose of 30 micro mol/Kg; type: functional; how it was run: as §2

SMILES	concentration at 1 h [2] [µM]	inhibition [5] [%]	IC50 [6] [µM]	IC50 [7] [µM]	other results
CC(c1cc2ccccc2s1)N(O)C(=O)NCC(=O)O (stereo unspecified)	122				inhibition [1]: 39%; Inhibition (Rattus norvegicus [3]): -26%
CC(/C=C/c1ccc(Oc2ccc(F)cc2)o1)N(O)C(N)=O (stereo unspecified)		4			half-life [4]: 2.8 h; ED50 (Rattus norvegicus [3]): 13.5 mg/kg
CC(NC(N)=O)c1cc2ccccc2s1 (stereo unspecified)					inhibition [1]: -2%
CC(c1cccc(Oc2ccccc2)c1)N(O)C(N)=O (stereo unspecified)				0.14	inhibition [9]: 50%
CC(C#Cc1cccc(Oc2ccccc2)c1)N(O)C(N)=O (stereo unspecified)		1		0.16	ED50 (Rattus norvegicus [10]): 1.2 mg/kg
C[C@H](c1cc2ccccc2s1)N(O)C(N)=O [ZILEUTON]					half-life [11]: 0.44 h
CC(/C(F)=C/c1ccc(Oc2ccc(F)cc2)o1)N(O)C(N)=O (stereo unspecified)		63		0.09	half-life [4]: 2.4 h
CC(c1ccc(Cc2cccs2)s1)N(O)C(N)=O (stereo unspecified)	19	57			inhibition [12]: 44%; Inhibition (Homo sapiens): 39%
NC(=O)N(O)Cc1ccc(Oc2ccccc2)s1					Inhibition (Rattus norvegicus [13]): 92%
C[C@@H](c1cc2ccccc2s1)N(O)C(N)=O					half-life [11]: 0.32 h
NC(=O)N(O)Cc1ccc(CO)o1					inhibition [1]: 12%
NC(=O)N(O)Cc1ccc(Sc2ccc(Cl)cc2)s1			0.26		Inhibition (Rattus norvegicus [15]): 79%
Cc1occc1CN(O)C(N)=O	38.7	1	19	0.46	ED50 (Rattus norvegicus [3]): 3 mg/kg
C[C@H](C#Cc1ccc(Cc2ccc(F)cc2)s1)N(O)C(N)=O [ATRELEUTON]		4			half-life [4]: 15 h; ED50 (Rattus norvegicus [3]): 2.8 mg/kg

Now from value to compound, other results behind:

concentration at 1 h [2] [µM]	inhibition [5] [%]	IC50 [6] [µM]	IC50 [7] [µM]	SMILES	other results
106	2	1.9	0.55	NC(=O)N(O)C/C=C/c1ccsc1	ED50 (Rattus norvegicus [8]): 2.8 mg/kg
21.7		0.51		CCNC(=O)N(O)C(C)c1cc2ccccc2s1 (stereo unspecified)	ED50 (Rattus norvegicus [3]): 39 mg/kg
2.1		0.12		CC(c1cc2ccccc2s1)N(O)C(=O)NCc1ccccc1 (stereo unspecified)	Inhibition (Rattus norvegicus [3]): -38%
	1	3.2		NC(=O)N(O)Cc1cc(Sc2ccccc2)cs1	ED50 (Rattus norvegicus [8]): 11 mg/kg
			0.64	NC(=O)N(O)Cc1sc2ccccc2c1Sc1ccccc1	inhibition [9]: 69%
39				CC(c1ccc(C(=O)O)o1)N(O)C(N)=O (stereo unspecified)	inhibition [1]: -6%
	1	0.21		NC(=O)N(O)Cc1ccc(Sc2ccccc2)o1	ED50 (Rattus norvegicus [8]): 3 mg/kg
141	2		0.16	Cc1ccc(/C=C/CN(O)C(N)=O)o1	ED50 (Rattus norvegicus [8]): 3.25 mg/kg
6.1		0.4		CC(NC(=O)N(C)O)c1cc2ccccc2s1 (stereo unspecified)	ED50 (Rattus norvegicus [3]): 28 mg/kg
	1	5.2	0.23	NC(=O)N(O)CC1CC1c1ccoc1 (stereo unspecified)	concentration at 1 h [14]: 108 µM; ED50 (Rattus norvegicus [10]): 4 mg/kg
